CCR6 antagonist – blocks CCL20-driven beta-arrestin recruitment at human CCR6; inhibition, % at 20 µM; hit rate 0.49% among 340,000; CHO-K1 CCR6 PathHunter beta-arrestin, luminescence, CCL20-stimulated; P51684;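 active = compounds whose inhibition of the agonist-driven luminescence signal at 20 µM reaches about 50%, limit read from the data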;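 also: cells stimulated with CCL20 at 14 nM final; plate controls were DMSO with CCL20 for no effect and DMSO without agonist for full effect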
m5-HT2A agonist – agonists of mouse serotonin 5-HT2A receptor (HTR2A); P35363; CHO-K1 mHTR2A beta-arrestin complementation, luminescence; percent of 30 µM serotonin response; activation, % at 7.6 µM; hit rate 0.66% among 360,000; AID 624169;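 active = activation above a run cutoff, the mean activation of all tested compounds plus 3 SD, cut at about 14% in these data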;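 also: 0% = plate median of compound wells and 100% = 30 µM serotonin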
CXCR6 block – inhibitors of human CXCR6 receptor | O00574 | CHO-K1 PathHunter CXCR6 beta-arrestin, luminescence | inhibition, % at 20 µM | hit rate 0.36% among 360,000; in the data active = inhibition above about 34%, passing the limit was not always enough;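 also: antagonist mode with CXCL16 agonist at 10 nM final; 0% = 10 nM CXCL16 with DMSO and 100% = unstimulated wells without agonist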
APJ agonist – APJ receptor agonism. activation, % at 20 µM. hit rate 0.11% among 330,000. P35414. CHO-K1 APJ PathHunter beta-arrestin, luminescence; 0% DMSO wells, 100% apelin;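 active = activation more than six SD over the plate average, tested at 20 µM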;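 also: 0% = DMSO alone and 100% = apelin-13 at 10 nM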
Target sequence (P35414 whole entry, looked up): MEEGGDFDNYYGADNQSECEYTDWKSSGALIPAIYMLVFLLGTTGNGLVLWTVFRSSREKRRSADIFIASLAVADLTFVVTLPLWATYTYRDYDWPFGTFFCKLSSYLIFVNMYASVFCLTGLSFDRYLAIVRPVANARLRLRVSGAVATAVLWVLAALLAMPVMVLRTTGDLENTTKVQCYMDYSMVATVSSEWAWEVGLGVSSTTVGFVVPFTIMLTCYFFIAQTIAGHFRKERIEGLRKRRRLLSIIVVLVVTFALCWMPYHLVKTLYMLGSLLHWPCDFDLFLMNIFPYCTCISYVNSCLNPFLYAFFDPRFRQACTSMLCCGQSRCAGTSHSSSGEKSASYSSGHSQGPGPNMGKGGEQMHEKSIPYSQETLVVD
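Material: CHO-K1 APJ beta-arrestin complementation cell line; Input: cell density 1000 per well; Incubation: compound stimulation 90 min at 25 °C, detection 60 min; Signal: luminescence from split beta-galactosidase complementation, Galacton Star/Emerald II substrate; Controls: DMSO-only wells as negative, 10 nM Apelin-13 as positive control.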
EBI2 antag – antagonists of human EBI2 receptor; P32249; EBI2 beta-arrestin recruitment, luminescence, 7a,25-OHC stimulated; inhibition, % at 5 µM; hit rate 0.81% among 360,000; AID 651636; in the data active = inhibition above about 38%;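 also: enzyme fragment complementation signal reports receptor beta-arrestin coupling in cells; 0% = agonist plus DMSO wells and 100% = wells without agonist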
Target sequence (P32249 whole entry, looked up, the tested form may be a part): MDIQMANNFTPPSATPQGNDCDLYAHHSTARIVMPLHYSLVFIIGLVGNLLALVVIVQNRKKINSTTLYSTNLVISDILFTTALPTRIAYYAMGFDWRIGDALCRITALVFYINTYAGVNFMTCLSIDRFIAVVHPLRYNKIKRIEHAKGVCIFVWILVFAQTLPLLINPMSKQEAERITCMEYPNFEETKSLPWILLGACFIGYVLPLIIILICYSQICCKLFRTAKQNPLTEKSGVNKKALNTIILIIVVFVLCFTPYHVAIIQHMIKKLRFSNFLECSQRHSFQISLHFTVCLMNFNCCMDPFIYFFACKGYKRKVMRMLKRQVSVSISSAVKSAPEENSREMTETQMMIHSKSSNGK
APJ antagonist – APJ receptor antagonism; P35414; CHO-K1 APJ beta-arrestin complementation, luminescence; inhibition, % at 20 µM; hit rate 0.32% among 330,000; AID 2521;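 active = inhibition above about 40% at 20 µM, limit read from the data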;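 also: cells challenged with 10 nM apelin-13 agonist together with compound; plate controls were apelin-13 plus DMSO wells for no effect and DMSO wells lacking apelin-13 for full effect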
APJ ag confirm – confirmation of human APJ apelin receptor agonists | shares compounds with APJ agonist | CHO-K1 APJ PathHunter beta-arrestin, luminescence | activation, % at 20 µM | hit rate 10% among 310 | AID 2764;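 active = activation above 40%, taking the highest of four retests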;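 also: plate controls were DMSO wells for no effect and apelin-13 at 10 nM for full effect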
* marks the source's active call; other numbers are inactive results. A selection: hits, their analogues and other compounds. The true share with any hit is near 2.1%.

Results for COC(=O)c1ccc(-c2cc(CC3(C(=O)OC)CCN(C(=O)OC(C)(C)C)CC3)on2)cc1 ?
CCR6 antagonist: -10.2; m5-HT2A agonist: -1.1; CXCR6 block: -31.2; APJ agonist: 36.3*; EBI2 antag: -13.1; APJ antagonist: -25.8; APJ ag confirm: 20.2

What do the screens show for `O=[N+]([O-])c1cc(CN2CCOCC2)c2cccnc2c1O`?
CCR6 antagonist: 3.2

Results for Cc1cc(C)n2c(SCC(=O)N(CC(C)C)c3c(N)n(CC(C)C)c(=O)[nH]c3=O)nnc2n1 ?
CCR6 antagonist: -6.8; m5-HT2A agonist: -0.5; CXCR6 block: -1.4; APJ agonist: -3.3; EBI2 antag: -2.2; APJ antagonist: -4.8

Results for CCOc1cc2[nH]c(=S)n(CCN3CCC(C)CC3)c(=O)c2cc1OCC ?
CCR6 antagonist: 13.9; m5-HT2A agonist: -4.3; CXCR6 block: -2.1; APJ agonist: 27.1*; EBI2 antag: -0.5; APJ antagonist: -0.8; APJ ag confirm: 13.4

Results for O=C(CNC(=O)c1ccc(S(=O)(=O)N2CCCC2)cc1)N/N=C/c1c(Cl)cccc1Cl ?
CCR6 antagonist: 11.9; m5-HT2A agonist: -2.5; CXCR6 block: -13.7; APJ agonist: 0.9; EBI2 antag: 11.5; APJ antagonist: -9.8

Results for CC1CCN(S(=O)(=O)c2ccc3nc(N4CCN(c5ccccc5)CC4)ccc3c2)CC1 ?
CCR6 antagonist: -11.6; APJ agonist: 53.4*; APJ antagonist: -2.3; APJ ag confirm: 11.0

What do the screens show for `O=C(NC1CCCCC1)c1cc2ccccc2cc1O`?
CCR6 antagonist: -7.0; m5-HT2A agonist: -0.8; CXCR6 block: -8.8; APJ agonist: 13.4*; EBI2 antag: -7.9; APJ antagonist: -54.0; APJ ag confirm: 12.3

Results for COCCCN1C(=O)c2ccc(C(=O)Nc3ccccc3OC)cc2C1=O ?
CCR6 antagonist: 1.3; m5-HT2A agonist: 5.3; CXCR6 block: -2.1; APJ agonist: 0.5; EBI2 antag: 8.0; APJ antagonist: 13.2

How did Cc1ccc(Oc2nnc(-c3ccccc3)cc2C#N)cc1 do in these assays?
CCR6 antagonist: -14.0; m5-HT2A agonist: 3.5; CXCR6 block: -0.2; APJ agonist: 22.4*; EBI2 antag: -3.7; APJ antagonist: 9.8; APJ ag confirm: 21.4

What do the screens show for `Cc1ccc(NS(=O)(=O)c2ccc(NC(=O)N3CCCCC3)cc2)cc1`?
CCR6 antagonist: -6.2; m5-HT2A agonist: 2.8; CXCR6 block: -7.1; APJ agonist: 0.8; EBI2 antag: -3.5; APJ antagonist: -20.6

How did COc1ccc(OC)c2sc(N(CCCN(C)C)C(=O)c3ccc(S(=O)(=O)N4CCc5ccccc5C4)cc3)nc12 do in these assays?
APJ agonist: 44.7*; APJ antagonist: -59.4; APJ ag confirm: 21.7

What do the screens show for `O=[N+]([O-])c1cc(-c2nc3nc4ccccc4nc3n2CCc2ccccc2)cc([N+](=O)[O-])c1`?
CCR6 antagonist: 12.6; m5-HT2A agonist: 5.8; CXCR6 block: -5.6; APJ agonist: 16.5*; EBI2 antag: -6.0; APJ antagonist: -49.3; APJ ag confirm: 9.6

What do the screens show for `Cc1nn(Cc2ccccc2)c(C)c1NC(=O)CSc1nc2sc3c(c2c(=O)n1C)CCC3`?
CCR6 antagonist: -101.7; APJ agonist: 28.6*; APJ antagonist: -72.7; APJ ag confirm: 40.0*

How did CC(C)c1ccc(OCC(=O)NC2=NCCS2)cc1 do in these assays?
CCR6 antagonist: 7.4; m5-HT2A agonist: 6.1; CXCR6 block: -8.4; APJ agonist: 0.5; EBI2 antag: -9.4; APJ antagonist: -16.3

What do the screens show for `O=S(=O)(CCNC1CC1)NC1CCCCC1`?
CCR6 antagonist: -10.9; m5-HT2A agonist: 7.3; CXCR6 block: -8.2; EBI2 antag: -1.7

Results for O=c1[nH]c2ccccc2nc1/C=C/c1ccc(F)cc1 ?
CCR6 antagonist: -4.4; m5-HT2A agonist: 0.6; CXCR6 block: 2.6; APJ agonist: -1.3; EBI2 antag: 7.0; APJ antagonist: 0.7

Results for CCC(=O)NC(Nc1sc2c(c1C(=O)OC)CCC2)C(Cl)(Cl)Cl (stereo unspecified) ?
CCR6 antagonist: 2.2; m5-HT2A agonist: -3.8; CXCR6 block: -4.2; APJ agonist: -2.5; EBI2 antag: 24.5; APJ antagonist: -1.2

What do the screens show for `Cc1ncc(CO)c2c1Oc1nc(-c3ccccc3)nc(SCC(=O)N(C)c3ccccc3)c1C2`?
APJ agonist: 28.4*; APJ antagonist: -134.0; APJ ag confirm: 22.8

How did CCOc1cc2[nH]c(=S)n(CCCC(=O)NCc3ccccn3)c(=O)c2cc1OCC do in these assays?
CCR6 antagonist: 12.9; m5-HT2A agonist: -3.6; CXCR6 block: -2.2; APJ agonist: 118.1*; EBI2 antag: 1.0; APJ antagonist: 8.2; APJ ag confirm: 28.5

How did Cc1cc(C)n2nc(SCC(=O)Nc3c(C)nn(-c4ccccc4)c3C)nc2n1 do in these assays?
CCR6 antagonist: 2.3; m5-HT2A agonist: 6.9; CXCR6 block: 3.3; APJ agonist: 39.2*; EBI2 antag: 1.6; APJ antagonist: 3.1; APJ ag confirm: 28.7

Results for CC(=O)Nc1ccc2nc(SCC(=O)N3CCOCC3)sc2c1 ?
CCR6 antagonist: 7.6; m5-HT2A agonist: -1.9; CXCR6 block: 2.7; APJ agonist: -2.6; EBI2 antag: 2.5; APJ antagonist: 24.9

What do the screens show for `O=C(COC(=O)c1ccc2c(c1Cl)C(=O)c1ccccc1C2=O)NC1CC1`?
CCR6 antagonist: -17.9; m5-HT2A agonist: 1.3; CXCR6 block: -24.2; APJ agonist: 12.6*; EBI2 antag: -8.9; APJ antagonist: -29.5; APJ ag confirm: 25.0

What do the screens show for `COc1cc(NC(=O)c2ccccc2)ccc1NC(=O)c1cc2ccccc2o1`?
CCR6 antagonist: -5.5; m5-HT2A agonist: 1.7; CXCR6 block: -0.7; APJ agonist: 17.0*; EBI2 antag: -9.6; APJ antagonist: 3.4; APJ ag confirm: 1.2

Results for N/C(=N\OC(=O)c1cccnc1)c1ccccc1Cl ?
CCR6 antagonist: -36.6; m5-HT2A agonist: 4.5; CXCR6 block: -15.0; APJ agonist: 8.9*; EBI2 antag: -14.1; APJ antagonist: -91.4; APJ ag confirm: 22.1

Results for CCOc1ccc2nc3cc(NCc4ccc(OC)cc4)ccc3c(N)c2c1 ?
CCR6 antagonist: -10.2; m5-HT2A agonist: -11.8; CXCR6 block: -12.1; APJ agonist: 30.1*; EBI2 antag: -12.0; APJ antagonist: -15.2; APJ ag confirm: -3.8

What do the screens show for `COc1ccccc1NS(=O)(=O)c1ccc(C(=O)NCc2ccco2)cc1`?
CCR6 antagonist: -0.6; m5-HT2A agonist: 6.7; CXCR6 block: 9.9; APJ agonist: -0.8; EBI2 antag: -6.3; APJ antagonist: -2.7

Screening results from PubChem.
